pEC50, pIC50: −log10 of the molar value. Several values for one entry are separate records, joined by “and”; a condition that tells them apart may be missing. Equal values may be shown once.
Experiments:
MIA PaCa-2 = assay: Concentration required to inhibit the colony formation of pancreatic human (PACA) cell lines by 50%; assay type: functional, cell-based
Summary of the method: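 PaCa2 single-cell suspensions plated at 400 cells per 60-mm dish. Drug exposure began 24 h after plating. Colonies formed over 7-12 days, then were MeOH-fixed, Giemsa-stained, counted and compared with untreated control. Triplicate assays. Drugs in DMSO, final ≤0.1%.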

3LLD122 = assay: Concentration required to inhibit the colony formation of lung carcinoma (3LLD122) cell lines by 50%; assay type: functional, cell-based; settings: Mus musculus
Summary of the method: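 Murine 3LLD122 (highly metastatic 3LL subclone) grown in RPMI with 10% FCS and 2 mM glutamine at 37 °C, 5% CO2. Compounds added to the upper layer of a semisolid agar bilayer. Aggregates of >20 cells scored as colonies after 7 days by inverted microscope. Drugs in DMSO at 1:1000 dilution (final DMSO ≤0.1%).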

HL-60 [1] = assay: Differentiation activity was determined by evaluation of NBT reduction activity of HL-60 cells, % of NBT positive cells determined; assay type: functional, Homo sapiens
Summary of the method: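 HL-60 grown 2 days with or without compound at 0.25 μM. Cultures then given 0.1% NBT, stimulated with 0.4 μM PMA and incubated 30 min at 37 °C. At least 200 cells scored microscopically. % NBT-positive cells taken as stained/total, minus the untreated-culture value. Three independent experiments.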

HL-60 [2] = assay: In vitro for the differentiation induction activity determined in the human myeloid leukemic cell line HL-60; assay type: functional; settings: read-out: ED50 (the source's name)
Summary of the method: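 HL-60 treated 4 days. NBT reduction measured with 0.1% NBT plus 0.4 μM PMA for 30 min at 37 °C, scoring ≥200 cells, with the untreated background subtracted. ED50 is the concentration giving half-maximal NBT reduction, obtained by linear regression and averaged over three independent experiments.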

Structure (SMILES)	pIC50 (MIA PaCa-2)	pIC50 (3LLD122)	pEC50 (HL-60 [2])	NBT positive cells (HL-60 [1])
CCCC(=O)OCOC(=O)C(C)(C)C [AN-9]	4.52	4.46	–	–
CCC(=O)OCOC(=O)/C=C(C)/C=C/C=C(C)/C=C/C1=C(C)CCCC1(C)C	–	–	–	60% and 56% and 57%
CC1=C(/C=C/C(C)=C/C=C/C(C)=C/C(=O)OCOC(=O)C(C)(C)C)C(C)(C)CCC1	–	–	–	13% and 21% and 17%
CCCC(=O)O [BUTYRIC ACID]	3.60	< 3.00	3.55	–
CC1=C(/C=C/C(C)=C/C=C/C(C)=C/C(=O)OCOC(=O)C(C)C)C(C)(C)CCC1	–	–	–	48% and 54% and 49%

More lines, main results first:

pIC50 (MIA PaCa-2)	pIC50 (3LLD122)	pEC50 (HL-60 [2])	Structure (SMILES)	NBT positive cells (HL-60 [1])
5.40	5.35	7.51	CCCC(=O)OCOC(=O)/C=C(C)/C=C/C=C(C)/C=C/C1=C(C)CCCC1(C)C	72% and 74% and 78%
5.02	4.48	5.90	CC1=C(/C=C/C(C)=C/C=C/C(C)=C/C(=O)O)C(C)(C)CCC1 [TRETINOIN]	21% and 30% and 22%

Source: ChEMBL document CHEMBL1133463, “Novel mutual prodrug of retinoic and butyric acids with enhanced anticancer activity” (J Med Chem, 2000)
